Statin myotox sup: suppression of simvastatin myotoxicity; C2C12 myotubes + simvastatin, ATP luminescence, 48 h; scaled: DMSO 0, geranylgeraniol control 100; rescue of ATP level, % at 7.49 µM; 0.78% of 330,000 active;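 active = mean ATP rescue above about 67%, or every replicate alone reaching that limit, limit read from the data, passing the limit was not always enough; inconclusive = no clear call, values can overlap the other calls; inactive = mean under the limit and some replicate under it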;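 note: myotubes were challenged with 10 µM simvastatin during compound exposure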
S100A4 MyoIIA: blocks human S100A4 binding to myosin IIA peptide; AID 652163; inhibition, % at 10.7 µM; 0.14% of 360,000 active; S100A4/TAMRA-MyoIIA peptide fluorescence polarization; P26447;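 active = mean inhibition of at least 70% across replicates, with every replicate also reaching that level; inconclusive = mean inhibition reaches 70% but some replicates fall short; inactive = mean inhibition below 70%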
Target sequence (P26447 whole entry, looked up): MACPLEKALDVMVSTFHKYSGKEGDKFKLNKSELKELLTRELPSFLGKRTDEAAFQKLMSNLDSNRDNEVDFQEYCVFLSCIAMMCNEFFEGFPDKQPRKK
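Test system: S100A4 monomer protein. Medium: HEPES buffer with Ca2+, pH 7.2. Reagent: fluorescent myosin IIA peptide, 5 nM. Compound dosing: single-point compound testing. Timing: 5 min between mix addition and reading. Benchmarks: DMSO neutral and TFP positive wells.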
SIRT5 inh: inhibitors of human sirtuin-5 desuccinylase; Q9NXA8; 1.1% of 330,000 active; AID 652115; inhibition, % at 15 µM; Purified SirT5, succinyl-peptide AMC, trypsin-coupled fluorescence; in the data active = inhibition above about 15%; inconclusive = no clear call, values can overlap the other calls
Target sequence (Q9NXA8 whole entry, looked up): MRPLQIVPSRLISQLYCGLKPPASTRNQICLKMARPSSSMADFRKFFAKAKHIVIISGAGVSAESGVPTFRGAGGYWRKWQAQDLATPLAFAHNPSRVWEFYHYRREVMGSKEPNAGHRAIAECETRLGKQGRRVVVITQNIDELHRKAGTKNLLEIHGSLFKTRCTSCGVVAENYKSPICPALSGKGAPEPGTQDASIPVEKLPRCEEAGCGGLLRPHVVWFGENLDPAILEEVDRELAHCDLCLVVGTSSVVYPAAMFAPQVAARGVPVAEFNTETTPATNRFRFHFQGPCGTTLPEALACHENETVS
PGC1a acetyl inh: lowers PGC1a acetylation signal in U2OS cells | inhibition, % at 15.6 µM | AlphaScreen anti-acetyl-lysine; with virally co-expressed GCN5 acetyltransferase | 0.17% of 350,000 active;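 active = every replicate shows inhibition of at least 40%; inconclusive = mean inhibition at least 40% but some replicate below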;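 note: 0% = neutral control wells and 100% = positive control wells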
DENV2 CPE rescue: DENV2-induced cell death inhibition | DENV2-infected cells, cytopathic effect rescue, plate reader | CPE inhibition, % at 9.99 µM | 1.7% of 350,000 active; in the data active = CPE inhibition above about 20%, passing the limit was not always enough; inconclusive = no clear call, values can overlap the other calls; tested in BHK-21 cells;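 note: 0% = median of neutral control wells and 100% = median of positive control wells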
* = called active by the depositor; ? = inconclusive; / = no result shown. In the library only some 2.9% were active in any assay of this set; here they are far more common.

SMILES | Statin myotox sup | S100A4 MyoIIA | SIRT5 inh | PGC1a acetyl inh | DENV2 CPE rescue
CCCNC(=O)C[C@H]1C[C@H]2c3cc(NC(=O)CN(C)C)ccc3O[C@H]2[C@H](CO)O1 | -3.0 | / | / | 3.4 | -3.7
CCOc1ccccc1Nc1ncnc2ccccc12 | 85.9* | / | / | 5.1 | /
C[C@H]1CN([C@@H](C)CO)C(=O)c2cccc(NS(C)(=O)=O)c2O[C@@H]1CN(C)Cc1ccc(C(=O)Nc2ccccc2N)cc1 | / | 6.5 | -3.4 | 7.6 | 75.1*
CN1CCN(C(=O)/C=C/c2ccc(Cl)cc2)CC1 | 110.1* | -21.4 | -0.2 | 2.5 | -2.1
O=C(NCc1ccc(Cl)c(Cl)c1)c1cc(C2CCCCN2C(=O)OCCF)on1 (centres undefined) | -4.8 | -2.1 | 0.1 | 2.6 | 29.6*
COC(=O)[C@@]12CCCCN1[C@H](c1ccc(SC3CCCCC3)cc1)[C@H]1C(=O)N(C)C(=O)[C@H]12 | -10.3 | -0.3 | -6.9 | 8.8 | -1.1
O=C(O)c1ccc2c(c1)C(=O)N(CCC1=CCCCC1)C2=O | -9.3 | / | / | -3.1 | /
CO[C@H]1CN(C)C(=O)c2ccc(NS(=O)(=O)c3ccccc3)cc2OC[C@H](C)NC[C@H]1C | -9.2 | 8.1 | 1.7 | -10.2 | -0.8
C[C@H](CO)N1C[C@H](C)[C@H](CN(C)C(=O)Nc2ccc3c(c2)OCO3)Oc2ccc(NC(=O)Nc3cccc4ccccc34)cc2C1=O | 42.9 | -44.8 | 13.9 | -2.4 | 12.8
COc1ccccc1CNC(=O)COc1cccnc1[N+](=O)[O-] | -31.3 | -1.5 | -3.3 | / | 12.2
O=C(Nc1ccncc1)c1ccc2c(c1)S(=O)(=O)c1ccccc1C2=O | -19.2 | -5.3 | / | 2.3 | 53.0*
COc1ccc(/C=N/NC(=S)SC)cc1OC | / | 1.1 | -0.4 | / | 1.1
COC(=O)[C@@]12CCCCN1[C@H](c1ccc(-c3cccc(Cl)c3)c(OC)c1)[C@@H]1C(=O)N(C)C(=O)[C@@H]12 | 137.2* | -10.4 | / | -0.2 | -9.4
C[C@H](CO)N1C[C@H](C)[C@H](CN(C)Cc2ccc3c(c2)OCO3)Oc2ccc(NS(=O)(=O)c3ccc(Cl)cc3)cc2CC1=O | -19.6 | 9.0 | 3.4 | -5.6 | -4.6
COc1ccc(C#Cc2ccc([C@H]3[C@@H](CO)N4C(=O)CN(C(=O)Nc5ccccc5F)C[C@H]34)cc2)cc1 | / | 16.3 | -0.1 | 8.6 | ?
C[C@@H]1CN([C@H](C)CO)C(=O)Cc2cc(NS(=O)(=O)c3ccccc3)ccc2O[C@H]1CN(C)Cc1ccc(Cl)c(Cl)c1 | 58.5 | -8.3 | 18.1* | -6.2 | 32.6*
COC(=O)CCC(=O)NNC(=O)c1ccc(Br)cc1 | 100.9* | / | / | -5.2 | /
COCCn1c(=S)[nH]c2ncccc2c1=O | 6.2 | / | / | -0.4 | /
CCCSC1=N/C(=C\c2ccsc2)C(=O)S1 | 103.4* | / | / | 9.7 | /
Cc1cnc(C(=O)Nc2nccs2)cn1 | 100.6* | / | / | 5.2 | /
CN(C)c1ccc(C=NNc2ccccn2)c(Cl)c1 | / | -0.2 | 16.6* | / | -1.7
C/C=C/c1ccccc1[C@@H]1[C@@H](C#N)N(C(C)=O)[C@@H]1CO | / | -5.4 | -4.0 | 3.8 | 4.2
CC(C)NC(=O)Nc1ccc2c(c1)CC(=O)N([C@H](C)CO)C[C@H](C)[C@@H](CN(C)Cc1ccc(Cl)c(Cl)c1)O2 | 51.1 | -0.3 | 4.1 | -23.5 | 6.8
CN1CCN(C(=O)C[C@H]2C[C@H]3c4cc(NS(=O)(=O)c5ccc(F)cc5)ccc4O[C@H]3[C@@H](CO)O2)CC1 | -7.0 | / | / | 1.0 | -0.8
C[C@H](CO)N1C[C@H](C)[C@@H](CN(C)S(=O)(=O)c2ccccc2)Oc2ccc(NC(=O)Nc3cccc4ccccc34)cc2C1=O | 15.2 | -0.6 | -2.1 | 38.6 | -2.6
CCOC(=O)c1c(C)oc2ccc(OCC(=O)C(C)(C)C)cc12 | 143.9* | / | / | 0.9 | /
CO[C@H]1CC[C@H]2CCOc3c(C#N)cccc3C(=O)N(C)C[C@H](c3ccccc3)CC(=O)N(C)C[C@H]1O2 | 5.2 | 120.8* | 9.1 | 2.2 | -0.6

Source: PubChem BioAssay
